Measurements: ChEMBL document CHEMBL5143722, “Antimicrobial Peptides against Multidrug-Resistant Pseudomonas aeruginosa Biofilm from Cystic Fibrosis Patients” (J Med Chem, 2022)
Activity calls are given as the source filed them. The rule behind the calls is not given here.

What was measured:
[1] = tested on: Pseudomonas aeruginosa; test: Antibiofilm activity against Pseudomonas aeruginosa clinical isolate 629 assessed as inhibition of biofilm formation at sub-inhibitory concentration incubated for 24 hrs by crystal violet staining based microtiter plate method; format: functional, organism-based
How it was run: (§1)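 Washed overnight cultures in BM2 medium at 1 × 10^6 CFU/mL with 2-fold serial peptide dilutions in a U-bottom 96-well plate. Incubated 24 h at 37 °C without agitation. Unattached cells washed off, then 0.1% crystal violet stain read at 590 nm. No-bacteria blanks. Biomass expressed as % of untreated biofilm. At least three biological repeats.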

[2] = tested on: Pseudomonas aeruginosa; test: Antibiofilm activity against Pseudomonas aeruginosa clinical isolate 25 assessed as inhibition of biofilm formation at sub-inhibitory concentration incubated for 24 hrs by crystal violet staining based microtiter plate method; format: functional, organism-based; how it was run: as §1
[3] = tested on: Pseudomonas aeruginosa; test: Antibiofilm activity against Pseudomonas aeruginosa clinical isolate 72 assessed as inhibition of biofilm formation at sub-inhibitory concentration incubated for 24 hrs by crystal violet staining based microtiter plate method; format: functional, organism-based; how it was run: as §1
[4] = tested on: Pseudomonas aeruginosa; test: Antibiofilm activity against Pseudomonas aeruginosa clinical isolate 24 assessed as inhibition of biofilm formation at sub-inhibitory concentration incubated for 24 hrs by crystal violet staining based microtiter plate method; format: functional, organism-based; how it was run: as §1
[5] = tested on: Pseudomonas aeruginosa; test: Induction of biofilm degradation of Pseudomonas aeruginosa clinical isolate 29 at 50 uM incubated for 1 hr by crystal violet staining analysis relative to control; format: functional
How it was run: (§2)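 Bacteria at 1 × 10^6 CFU/mL in BM2 grown static at 37 °C for 24 h to form biofilm. Wells rinsed of unattached cells, then exposed for 1 h to serial peptide dilutions (1.56–50 μM). Washed, stained with 0.1% crystal violet, A590 read. Biomass given as % of untreated biofilm; no-bacteria wells as blanks. At least three biological repeats.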

[6] = tested on: Pseudomonas aeruginosa; test: Induction of biofilm degradation of Pseudomonas aeruginosa clinical isolate 40 at 50 uM incubated for 1 hr by crystal violet staining analysis relative to control; format: functional; how it was run: as §2
[7] = tested on: Pseudomonas aeruginosa; test: Inhibition of biofilm formation of Pseudomonas aeruginosa clinical isolate 24 derived from cystic fibrosis patient sputum at 0.78 to 25 uM by crystal violet based staining analysis; format: functional, organism-based; conditions: dose 0.78-25 µM
How it was run: (§3)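 CF patient sputum diluted 10-fold with BM2, bacteria added with serial peptide dilutions starting from the highest MIC per isolate. Inoculum suspension 1 × 10^6 CFU/mL. Incubated 24 h at 37 °C without agitation. Unattached cells washed away, then 0.1% crystal violet staining and A590. Biomass given as % of untreated, with no-bacteria blanks.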

[8] = tested on: Pseudomonas aeruginosa; test: Inhibition of biofilm formation of Pseudomonas aeruginosa clinical isolate 24 derived from cystic fibrosis patient sputum at 0.09 to 3.12 uM by crystal violet based staining analysis; format: functional, organism-based; conditions: dose 0.09-3.12 µM; how it was run: as §3
[9] = tested on: Pseudomonas aeruginosa; test: Induction of biofilm degradation of Pseudomonas aeruginosa clinical isolate 40 at sub MIC concentration incubated for 1 hr by crystal violet staining analysis; format: functional; how it was run: as §2
[10] = tested on: Pseudomonas aeruginosa; test: Induction of biofilm degradation of Pseudomonas aeruginosa clinical isolate 24 incubated for 1 hr by crystal violet staining analysis relative to control; format: functional; conditions: dose 50.0 µM; how it was run: as §2
[11] = tested on: Pseudomonas aeruginosa; test: Induction of biofilm degradation of Pseudomonas aeruginosa clinical isolate 59 at <12.5 uM incubated for 1 hr by crystal violet staining analysis; format: functional; how it was run: as §2
[12] = tested on: Pseudomonas aeruginosa; test: Induction of biofilm degradation of Pseudomonas aeruginosa clinical isolate 995 at 50 uM incubated for 1 hr by crystal violet staining analysis relative to control; format: functional; how it was run: as §2
[13] = tested on: Pseudomonas aeruginosa; test: Induction of biofilm degradation of Pseudomonas aeruginosa clinical isolate 71 at 50 uM incubated for 1 hr by crystal violet staining analysis relative to control; format: functional; how it was run: as §2
[14] = tested on: Pseudomonas aeruginosa; test: Antibiofilm activity against Pseudomonas aeruginosa clinical isolate 53 assessed as inhibition of biofilm formation at sub-inhibitory concentration incubated for 24 hrs by crystal violet staining based microtiter plate method; format: functional, organism-based; how it was run: as §1
[15] = tested on: Pseudomonas aeruginosa; test: Antibiofilm activity against Pseudomonas aeruginosa PAO1 in basal medium 2 at 12.5 to 100 uM incubated for 24 hrs by resazurin staining based microtiter plate method; format: functional, organism-based; conditions: dose 12.5-100 µM
[16] = tested on: Pseudomonas aeruginosa; test: Induction of biofilm degradation of Pseudomonas aeruginosa clinical isolate 53 at 50 uM incubated for 1 hr by crystal violet staining analysis relative to control; format: functional; how it was run: as §2
[17] = tested on: Pseudomonas aeruginosa; test: Induction of biofilm degradation of Pseudomonas aeruginosa clinical isolate 53 at sub MIC concentration incubated for 1 hr by crystal violet staining analysis; format: functional; how it was run: as §2
[18] = tested on: Pseudomonas aeruginosa; test: Induction of biofilm degradation of Pseudomonas aeruginosa PAO1 at 50 uM incubated for 1 hr by crystal violet staining analysis relative to control; format: functional; how it was run: as §2
[19] = tested on: Pseudomonas aeruginosa; test: Inhibition of biofilm formation of Pseudomonas aeruginosa clinical isolate 82 derived from cystic fibrosis patient sputum at 0.09 to 3.12 uM by crystal violet based staining analysis; format: functional, organism-based; conditions: dose 0.09-3.12 µM; how it was run: as §3
[20] = tested on: Pseudomonas aeruginosa; test: Induction of biofilm degradation of Pseudomonas aeruginosa clinical isolate 72 at 50 uM incubated for 1 hr by crystal violet staining analysis relative to control; format: functional; how it was run: as §2
[21] = tested on: Pseudomonas aeruginosa; test: Induction of biofilm degradation of Pseudomonas aeruginosa clinical isolate 629 at 50 uM incubated for 1 hr by crystal violet staining analysis relative to control; format: functional; how it was run: as §2
[22] = tested on: Pseudomonas aeruginosa; test: Antibiofilm activity against Pseudomonas aeruginosa clinical isolate 71 assessed as inhibition of biofilm formation at sub-inhibitory concentration incubated for 24 hrs by crystal violet staining based microtiter plate method; format: functional, organism-based; how it was run: as §1
[23] = tested on: Pseudomonas aeruginosa; test: Induction of biofilm degradation of Pseudomonas aeruginosa clinical isolate 46 at 50 uM incubated for 1 hr by crystal violet staining analysis relative to control; format: functional; how it was run: as §2
[24] = tested on: Pseudomonas aeruginosa; test: Induction of biofilm degradation of Pseudomonas aeruginosa clinical isolate 24 at sub MIC concentration incubated for 1 hr by crystal violet staining analysis; format: functional; how it was run: as §2
[25] = tested on: Pseudomonas aeruginosa; test: Induction of biofilm degradation of Pseudomonas aeruginosa clinical isolate 172 at 50 uM incubated for 1 hr by crystal violet staining analysis relative to control; format: functional; how it was run: as §2
[26] = tested on: Pseudomonas aeruginosa; test: Antibiofilm activity against Pseudomonas aeruginosa clinical isolate 99 assessed as inhibition of biofilm formation at sub-inhibitory concentration incubated for 24 hrs by crystal violet staining based microtiter plate method; format: functional, organism-based; how it was run: as §1
[27] = tested on: Pseudomonas aeruginosa; test: Induction of biofilm degradation of Pseudomonas aeruginosa clinical isolate 52 at 50 uM incubated for 1 hr by crystal violet staining analysis relative to control; format: functional; how it was run: as §2
[28] = tested on: Pseudomonas aeruginosa; test: Induction of biofilm degradation of Pseudomonas aeruginosa clinical isolate 238 at 50 uM incubated for 1 hr by crystal violet staining analysis relative to control; format: functional; how it was run: as §2
[29] = tested on: Pseudomonas aeruginosa; test: Induction of biofilm degradation of Pseudomonas aeruginosa clinical isolate 251 at 50 uM incubated for 1 hr by crystal violet staining analysis; format: functional; how it was run: as §2
[30] = tested on: Pseudomonas aeruginosa; test: Induction of biofilm degradation of Pseudomonas aeruginosa clinical isolate 25 at 50 uM incubated for 1 hr by crystal violet staining analysis relative to control; format: functional; how it was run: as §2
[31] = tested on: Pseudomonas aeruginosa; test: Induction of biofilm degradation of Pseudomonas aeruginosa clinical isolate 99 at 50 uM incubated for 1 hr by crystal violet staining analysis relative to control; format: functional; how it was run: as §2
[32] = tested on: Pseudomonas aeruginosa; test: Antibiofilm activity against Pseudomonas aeruginosa clinical isolate 46 assessed as inhibition of biofilm formation at sub-inhibitory concentration incubated for 24 hrs by crystal violet staining based microtiter plate method; format: functional, organism-based; how it was run: as §1
[33] = tested on: Pseudomonas aeruginosa; test: Induction of biofilm degradation of Pseudomonas aeruginosa clinical isolate 82 at 50 uM incubated for 1 hr by crystal violet staining analysis relative to control; format: functional; how it was run: as §2
[34] = tested on: Pseudomonas aeruginosa; test: Inhibition of biofilm formation of Pseudomonas aeruginosa PAO1 in patient derived CF-sputum at 0.09 to 3.12 uM by crystal violet based staining analysis; format: functional, organism-based; conditions: dose 0.09-3.12 µM; how it was run: as §3
[35] = tested on: Pseudomonas aeruginosa; test: Drug resistance in Pseudomonas aeruginosa PAO1 in BM2 medium assessed as fold change in MIC

Row | Structure (SMILES) | inhibition [1] | inhibition [2] | inhibition [3] | inhibition [4] | Activity [5] [%] | Activity [6] [%] | inhibition [7] | inhibition [8] | Activity [9] | Activity [10] [%] | Activity [11] | Activity [12] [%] | Activity [13] [%] | inhibition [14] | Activity [15] | Activity [16] [%] | Activity [17] | Activity [18] [%] | inhibition [19] | Activity [20] [%] | other results
1 | CC(C)C[C@H](NC(=O)[C@H](CC(C)C)NC(=O)[C@H](CC(C)C)NC(=O)[C@H](CC(C)C)NC(=O)[C@H](CC(C)C)NC(=O)[C@H](CC(C)C)NC(=O)[C@H](CC(C)C)NC(=O)[C@H](CC(C)C)NC(=O)[C@H](CC(C)C)NC(=O)[C@H](CCCCN)NC(=O)[C@H](CCCCN)NC(=O)[C@@H](N)CCCCN)C(=O)N[C@@H](CCCCN)C(=O)N[C@@H](CCCCN)C(=O)N[C@@H](CCCCN)C(N)=O | Active | Active | Active | Active | 60 | 60 | Active | Active | Active | 60 | Active | 60 | 60 | Active | Active | 60 | Active | 60 | Active | 60 | Activity [21]: 60%; inhibition [22]: Active; Activity [23]: 60%; Activity [24]: Active; Activity [25]: 60%; inhibition [26]: Active; Activity [27]: 60%; Activity [28]: 60%; Activity [29]: 60%; Activity [30]: 60%; Activity [31]: 60%; inhibition [32]: Active; Activity [33]: 60%; inhibition [34]: Active
2 | CC[C@H](C)[C@H](NC(=O)[C@H](CCCCN)NC(=O)[C@H](CCC(=O)O)NC(=O)[C@H](CCCCN)NC(=O)[C@H](CO)NC(=O)[C@H](CCCCN)NC(=O)[C@H](CCCNC(=N)N)NC(=O)[C@H](Cc1ccccc1)NC(=O)[C@H](Cc1ccccc1)NC(=O)[C@H](CC(=O)O)NC(=O)CNC(=O)[C@H](CC(C)C)NC(=O)[C@@H](N)CC(C)C)C(=O)NCC(=O)N[C@@H](CCCCN)C(=O)N[C@@H](CCC(=O)O)C(=O)N[C@@H](Cc1ccccc1)C(=O)N[C@@H](CCCCN)C(=O)N[C@@H](CCCNC(=N)N)C(=O)N[C@H](C(=O)N[C@H](C(=O)N[C@@H](CCC(N)=O)C(=O)N[C@@H](CCCNC(=N)N)C(=O)N[C@H](C(=O)N[C@@H](CCCCN)C(=O)N[C@@H](CC(=O)O)C(=O)N[C@@H](Cc1ccccc1)C(=O)N[C@@H](CC(C)C)C(=O)N[C@@H](CCCNC(=N)N)C(=O)N[C@@H](CC(N)=O)C(=O)N[C@@H](CC(C)C)C(=O)N[C@H](C(=O)N1CCC[C@H]1C(=O)N[C@@H](CCCNC(=N)N)C(=O)N[C@H](C(=O)N[C@@H](CCC(=O)O)C(=O)N[C@@H](CO)C(N)=O)[C@@H](C)O)C(C)C)[C@@H](C)CC)C(C)C)[C@@H](C)CC | Active | Active | Active | Active | 60 | 60 | Active | Active | Active | 60 | Active | 60 | 60 | Active | Active | 60 | Active | 60 | Active | 60 | fold change (FC) [35]: <20; Activity [21]: 60%; inhibition [22]: Active; Activity [23]: 60%; Activity [24]: Active; Activity [25]: 60%; inhibition [26]: Active; Activity [27]: 60%; Activity [28]: 60%; Activity [29]: 60%; Activity [30]: 60%; Activity [31]: 60%; inhibition [32]: Active; Activity [33]: 60%; inhibition [34]: Active
